Compound activity as filed in PubChem.
CHO parental Ca: ATP-evoked calcium signal inhibitors, parental CHO, primary screen, counter-screen for OX1R antagonist project, cell-based, fluorescence, Fluo-8 calcium dye; parental CHO-K1, ATP-induced calcium, Fluo-8 fluorescence; inhibition, % at 5.6 µM; 330,000 compounds, 0.63% hits;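 active = inhibition above that plate's mean sample inhibition plus 3 SD, cut at about 26% in these data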;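 note: 0% = ATP-challenged DMSO wells and 100% = DMSO wells without ATP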
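Assay system: parental CHO cells; Read-out basis: percent inhibition of ATP-evoked calcium rise, normalized to controls; Benchmarks: ATP and no-ATP DMSO wells; Compound dosing: single nominal dose of 5.6 µM per compound; Signal: Fluo-8 calcium dye fluorescence; Also added: ATP as calcium-mobilizing challenge; Repeats: singlicate.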
OX1R antag-1: antagonists of human orexin 1 receptor (OX1R). AID 485270, 2010. Orexin/Hypocretin receptor type 1 (Homo sapiens), O43613. OX1R-expressing cells, FRET antagonist read-out. 330,000 compounds, 1.8% hits. inhibition, % at 6.6 µM; in the data active = inhibition mostly above about 38%, no sharp cut-off; inactive = mostly below about 40%;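 note: 0% = agonist challenge alone and 100% = reference antagonist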
Target sequence (O43613 whole entry, looked up): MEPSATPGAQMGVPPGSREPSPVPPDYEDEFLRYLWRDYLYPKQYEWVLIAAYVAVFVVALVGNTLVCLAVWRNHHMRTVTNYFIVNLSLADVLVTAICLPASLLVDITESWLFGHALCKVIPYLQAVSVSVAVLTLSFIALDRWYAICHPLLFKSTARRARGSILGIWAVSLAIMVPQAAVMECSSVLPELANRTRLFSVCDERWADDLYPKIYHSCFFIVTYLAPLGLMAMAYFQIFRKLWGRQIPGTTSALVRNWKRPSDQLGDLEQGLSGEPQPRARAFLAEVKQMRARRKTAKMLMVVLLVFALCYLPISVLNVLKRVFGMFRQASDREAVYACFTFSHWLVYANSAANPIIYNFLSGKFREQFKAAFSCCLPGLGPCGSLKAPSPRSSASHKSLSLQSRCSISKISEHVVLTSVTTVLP
OX1R antag-2: OX1R (HCRTR1) antagonists, primary screen, fluorescence, CHO/OX1R cells, Fluo-8 calcium, orexin A; inhibition, % at 5 µM; Orexin/Hypocretin receptor type 1 (Homo sapiens), O43613; 330,000 compounds, 0.43% hits; Fluo-8 calcium fluorescence;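 active = inhibition above its plate's threshold, mean inhibition of all tested compounds on the plate plus 3 SD, cut at about 37% in these data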;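 note: 0% = orexin A challenge wells and 100% = SB-334867-A antagonist wells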
GalR3 antagonist: GalR3 antagonists in HEK293 cells, primary screen, cell-based, fluorescence readout | inhibition, % at 3 µM | HEK293 GalR3-CNG cAMP membrane potential fluorescence; galR3 body fused to GalR1 C-terminus | 360,000 compounds, 0.44% hits | AID 651719, 2012 | Galanin receptor type 3 (Homo sapiens), O60755;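 active = inhibition above the screen-wide average plus 3 SD, cut at about 13% in these data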;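 note: forskolin and galanin both at EC90 stimulate the cells; cAMP rise reported by CNG channel membrane potential dye signal; 0% = forskolin plus galanin with DMSO and 100% = forskolin alone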
GPR7 antagonist: GPR7 receptor antagonists, primary screen, cell-based, fluorescence, single concentration; inhibition, % at 4.4 µM; GPR7-expressing cells, fluorescence antagonist assay; Neuropeptides B/W receptor type 1 (Homo sapiens), P48145; AID 1861, 2009; 290,000 compounds, 1.1% hits; in the data active = inhibition above about 16%, passing the limit was not always enough;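 note: cells stimulated with the agonist NPW; 0% = agonist with vehicle and 100% = vehicle without agonist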
* = called active by the depositor; x = not tested or not shown. Most compounds without a hit are left out; they make up all but 3.1% or so of the library.

SMILES | CHO parental Ca | OX1R antag-1 | OX1R antag-2 | GalR3 antagonist | GPR7 antagonist
N#Cc1cc2c(=O)n3ccccc3nc2n(CC2CCCO2)c1=N (stereo not given) | x | x | x | x | -9
CS(=O)(=O)NCCCNc1ccc(Cl)cc1[N+](=O)[O-] | -7 | 43* | -8 | -5 | -6
Cn1cc(SCC(=O)NCc2ccc3c(c2)OCO3)c2ccccc21 | -5 | 41* | -3 | x | -3
CCc1cc[n+](-c2nc3ccccc3nc2C(=C=[N-])C#N)cc1 | -2 | 74* | -14 | -3 | 0
COc1ccc(-c2ccc3c(n2)CCCN3S(=O)(=O)c2ccccc2C)cc1 | x | x | x | -8 | x
Cc1ccc2nc3c(c(Nc4cccc(O)c4)c2c1)CCC3 | -4 | 0 | -11 | -12 | 17
O=C1c2ccc(-c3ccc4c(c3)C(=O)N(CCCO)C4=O)cc2C(=O)N1CCCO | -2 | 59* | -12 | -2 | 7
CCCNC1=C(N(C(C)=O)c2cccc(F)c2)C(=O)c2ccccc2C1=O | -5 | 68* | -17 | -4 | 3
CCCCCCCCN1C(=O)[C@@H](CC(=O)NCCCOC)C[C@@]2(C(=O)OC)C1=C[C@H](C1CCCC1)O[C@@H]2C | x | x | x | -2 | x
CCC(C)NCC(=O)Nc1cc(S(=O)(=O)N(CC)c2ccccc2)ccc1Cl (stereo not given) | -28 | 19 | -21 | -5 | -20
CCCC[n+]1ccn(C2=C([O-])c3ccccc3C(=O)/C2=N\S(=O)(=O)c2ccc(Cl)cc2)c1 | -28 | 47* | -32 | -1 | -3
COc1cccc2cc(C(=O)CS(=O)(=O)c3ccc(Cl)cc3)c(=O)oc12 | -16 | 43* | -18 | 2 | -8
Cc1sc2ncnc(NCC(O)c3ccc([N+](=O)[O-])cc3)c2c1C (stereo not given) | 35* | 28 | 13 | -5 | 19
O=C(CSCc1ccc(Cl)cc1)Nc1cc([N+](=O)[O-])ccc1O | 5 | 105* | 14 | 0 | 3
CCOc1ccc2nc(NC(=O)c3ccc(C)o3)sc2c1 | -15 | 38* | -2 | 3 | x
O=[N+]([O-])c1ccc(O)c2cccnc12 | -4 | 66* | -10 | 4 | 6
CCn1c(=NC(=O)CCS(=O)(=O)c2ccccc2)sc2cccc(OC)c21 | 56* | 25 | 12 | -4 | 14
Nc1nonc1N/N=C/c1c(O)ccc2ccccc12 | 24 | 72 | 50* | -3 | 11
Cc1ccccc1OCC(=O)NCC(=O)OCC(=O)c1ccc([N+](=O)[O-])cc1 | 1 | 50 | -2 | -2 | -12
CSc1oc(-c2ccccc2)nc1S(=O)(=O)c1ccc(C)cc1 | 29* | 16 | -26 | -5 | -7
Cc1ccc(NCc2nnc(SCC(N)=O)o2)c(C)c1 | -10 | 4 | -16 | -3 | -1
COc1ccc(COc2ccccc2C(=O)NCc2ccccc2)cc1F | 34* | 31 | 6 | -6 | 19
CCCCCCCCCCCCCCCC[n+]1ccc(C(N)=O)cc1 | 98* | 21 | 78* | -8 | -7
CCn1cc(CN(C)S(=O)(=O)c2cccc([N+](=O)[O-])c2)cn1 | -17 | 40 | -3 | -1 | -12
Cc1ccc(NC(=O)C2CCN(S(=O)(=O)c3ccc4c(c3)NC(=O)C(C)S4)CC2)cc1C (stereo not given) | 51* | 12 | 10 | 1 | 13
SMILES | CHO parental Ca | OX1R antag-1 | OX1R antag-2 | GalR3 antagonist | GPR7 antagonist
CC(=O)c1cccc(Nc2ncnc3ccc(Br)cc23)c1 | -27 | 74* | -13 | -8 | -3
Cc1cc(N2CCNC[C@@H]2C)ccc1N1CCN(Cc2ccccc2)[C@@H](C)C1 | x | x | x | -1 | x
O=C(COC(=O)[C@@H]1CCCN1S(=O)(=O)c1ccccc1F)NCc1ccc2c(c1)OCO2 | -15 | 5 | 0 | -1 | x
CNC(=O)c1c(NC(=O)c2nc3ccccc3s2)sc2c1CCC2 | -6 | 44* | -8 | x | -1
Cc1ccc(C)c(CSc2ccc3nnc(-c4ccccn4)n3n2)c1 | -17 | 0 | -34 | -4 | 15
O=C(CNS(=O)(=O)c1ccccc1Br)OCC(=O)N1CCc2ccccc21 | -20 | 12 | -28 | 3 | -17
COc1ccc(OC)c(NC(=O)c2cnc(Nc3ccccc3OC)c3ccccc23)c1 | -34 | 68* | 18 | 9 | -22
Clc1cccc(Cc2c(C3CCCCC3)nc3ccc(Br)cn23)c1 | x | x | x | -7 | x
CN(c1ccccc1)S(=O)(=O)c1cccc(C(=O)OCC(=O)NCc2ccccc2)c1 | -17 | 24 | -4 | -5 | x
COC(=O)c1c(C)oc2ccc(N(C(=O)c3ccncc3)S(=O)(=O)c3ccc(C)cc3C)cc12 | 38* | 23 | 35 | -14 | -7
C#CCOCCOCCOCCNc1nc(N2CCN(C(=O)[C@H]([C@@H](C)CC)n3cc(CCCCN)nn3)CC2)nc(N2CCN(C(=O)[C@H](CCCCN)n3cc(CC(C)O)nn3)CC2)n1 (stereo not given in full) | -2 | 18 | -23 | -4 | x
O=C(CSc1nc(C(F)(F)F)cc(=O)[nH]1)N1CCCC1 | 4 | 1 | -7 | -4 | x
COC(=O)c1cc(C(=O)OCC(=O)N2CCCCC2)cc([N+](=O)[O-])c1 | -7 | 56* | 2 | -6 | x
COc1cc(NC(=S)Nc2ncccc2C)cc(OC)c1OC | -1 | 45* | 3 | -2 | -12
COc1cccc(=O)c2c(C)oc(C)c12 | -18 | 30 | -14 | 2 | 19*
CCC(C)(C)NS(=O)(=O)c1cc(CN2C(=O)c3cccnc3C2=O)ccc1OC | -4 | 2 | -27 | -13 | 11
CCc1cc(Cn2nc(-c3ccccc3)cc2C(=O)NCC2CC2)on1 | -10 | 33 | -17 | -6 | x
C=CCC[C@@H](Cc1ccc(F)cc1)C(=O)OC[C@H]1CCCN1C(=O)[C@@H](CC=C)CC(=O)N[C@H](CO)Cc1ccccc1 | -16 | 10 | 18 | -5 | x
COc1ccc(Nc2oc(COc3ccc(C)cc3)nc2C#N)cc1 | 38* | 30 | 13 | -4 | -2
O=C(NC1CCCC1)C(c1ccccn1)N(C(=O)c1csnn1)c1ccccc1Cl (stereo not given) | -10 | 3 | -23 | -9 | -13
O=C(CN1CCOCC1)Nc1c(C(=O)C2CC2)oc2ccccc12 | -13 | 6 | -41 | -2 | -6
O=C(CSc1nc2ccccc2c(=O)n1-c1ccccc1)N1CCc2ccccc2C1 | -28 | 55* | -9 | -13 | -5
COc1ccc(C(=O)c2c(-c3ccc(OC)cc3)oc3ccccc23)cc1 | -23 | 16 | -35 | 3 | x
CCCOc1cccc(C(=O)Nc2cccc(NC(=O)c3ccco3)c2)c1 | -11 | 74 | 8 | -3 | -1
O=C(Nc1ccccc1O)c1ccc([N+](=O)[O-])cc1 | 16 | 33* | -3 | -9 | -2
CCN1C(=O)C(=O)N(CC(=O)Nc2ccccc2OC(F)F)C1=O | -1 | -4 | -8 | -1 | x
